Results from different studies.
Compare with care: the assays were run in different laboratories.
Target: Phosphatidylinositol 4-phosphate 3-kinase C2 domain-containing subunit beta (PIK3C2B, Homo sapiens, UniProt O00750)

SMILES	test	setting	remaining binding [%]
FC(F)(F)Oc1cccc(-c2cnc3ccc(-c4ccncc4)nn23)c1	cell-free assay, competition with immobilised ligand	5 µM	54
COc1cnc(Nc2cccc(S(N)(=O)=O)c2)nc1N1CCN(c2ccccc2)CC1	binding, competition with immobilised ligand	1 µM	100
N#Cc1ccccc1CSc1nnc2c(n1)[nH]c1ccccc12	binding, competition with immobilised ligand	10 µM	95
CN(C)c1nccc(-c2cnc3ncccn23)n1	binding	1 µM	57
O=C(NCC1CCOCC1)c1n[nH]cc1NC(=O)c1c(F)cccc1F	binding, competition with immobilised ligand	1 µM	100
Cc1nccc(COC(=O)N2C[C@@H]3[C@@H](CNC(=O)c4ccc5[nH]nnc5c4)[C@@H]3C2)n1	cell-free assay, competition with immobilised ligand	1 µM	97
CN(C)c1ncc(F)c(-c2cnn3ncccc23)n1	binding	1 µM	76
O=C(Nc1cccnn1)N1CCC(=Cc2cccc(Oc3ccc(C(F)(F)F)cn3)c2)CC1	cell-free assay, competition with immobilised ligand	1 µM	91
CN(c1nccc(-c2cnn3ncccc23)n1)C1CC1	binding	1 µM	100
Cc1cnc(Nc2ccc(C(=O)N3CCC(N4CCCC4)CC3)cc2)nc1-c1cc2ccccc2s1	binding, competition with immobilised ligand	1 µM	99
Nc1ncc2c(n1)-c1c([nH]c3ccc(C#CC4CC4)cc13)CCCC2	binding, competition with immobilised ligand	1 µM	89
O=C(c1ccc(Nc2ncc(Cl)c(-c3cc4ccccc4s3)n2)cc1)N1CCC(N2CCCC2)CC1	binding, competition with immobilised ligand	1 µM	100
Cc1nc(NC(=O)N2CCC[C@H]2C(N)=O)sc1-c1ccnc(C(C)(C)C(F)(F)F)c1	binding, competition with immobilised ligand	10 µM	4
N[C@@H]1CCN(c2nccc(-c3cnn4ncccc34)n2)C1	binding	1 µM	100
CCS(=O)(=O)c1cc2cc(C[C@@](O)(CC(C)(C)c3ccc(F)cc3C(N)=O)C(F)(F)F)[nH]c2cn1	cell-free assay, competition with immobilised ligand	1 µM	86
C[C@@H](c1ccc(-n2cnc3c(N)ncnc32)cc1)N1CCc2nn(C)c(Cc3ccccc3)c2C1=O	binding, competition with immobilised ligand	0.1 µM	87
C[C@@H]1CN(c2cc(-c3nn(C)c4ccc(OC5(C)CC5)cc34)ncn2)C[C@H](C)O1	cell-free assay, competition with immobilised ligand	1 µM	70
COc1cnc(Nc2cccc(S(N)(=O)=O)c2)nc1N1CCN(c2ccccc2)C(=O)C1	binding, competition with immobilised ligand	1 µM	97
C[C@@H](c1cccc(C#N)c1)n1cc(Cl)cc(C(N)=O)c1=N	cell-free assay, competition with immobilised ligand	1 µM	96
O=C(NCCCN1CCOCC1)c1ccc(Nc2nccc(-c3cc4ccccc4s3)n2)cc1	binding, competition with immobilised ligand	1 µM	92
F[C@@H]1CCN(c2nccc(-c3cnn4ncccc34)n2)C1	binding	1 µM	85
COCCOc1nc(-c2ccc(Cl)nc2)nc2c1CN(C(=O)c1ncn3ccccc13)CC2	cell-free assay, competition with immobilised ligand	0.1 µM	100
C[C@H]1CCN(c2nccc(-c3cnn4ncccc34)n2)C1	binding	1 µM	91
O=C(N[C@H]1CCCCC/C=C\C2C[C@@]2(C(=O)O)NC(=O)[C@@H]2C[C@@H](Oc3ccncc3)CN2C1=O)OC1CCCC1 (stereo partly drawn)	binding, competition with immobilised ligand	1 µM	84
